Source: PubChem BioAssay
Rows were chosen to be rich in hits. Some 2.3% of all compounds tested hit in one or more screens of this group.
Mcl1-Bid inh: Mcl-1/Bid interaction inhibition; TR-FRET Mcl-1/Bid-Dy647 peptide binding, 1536-well; inhibition, % at 21.7 µM; 220,000 tested, 0.97% active;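 active = compounds that cut the binding signal by more than half at the single screening dose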;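 note: His-tagged Mcl-1 with europium anti-His antibody binding Bid BH3 peptide; 0% = Mcl-1 plus peptide wells and 100% = peptide-only wells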
Target sequence (Q07820 whole entry, looked up): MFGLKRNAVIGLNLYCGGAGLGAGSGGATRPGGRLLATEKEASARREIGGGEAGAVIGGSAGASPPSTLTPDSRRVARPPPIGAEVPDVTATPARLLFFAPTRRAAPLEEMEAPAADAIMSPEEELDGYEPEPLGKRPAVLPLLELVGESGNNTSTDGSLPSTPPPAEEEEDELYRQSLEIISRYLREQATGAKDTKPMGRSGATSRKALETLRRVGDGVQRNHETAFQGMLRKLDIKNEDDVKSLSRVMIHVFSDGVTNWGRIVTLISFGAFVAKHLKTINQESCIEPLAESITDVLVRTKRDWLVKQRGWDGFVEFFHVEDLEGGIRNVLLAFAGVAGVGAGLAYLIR
DSG3 Ab inh: blocks pemphigus antibody binding to human desmoglein-3; P32926; DSG3-coupled beads, scFv-anti-DSG3-GFP binding, flow cytometry; active compounds read low; binding (percent of control), % at 10 µM; 310,000 tested, 0.48% active; AID 588358;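 active = binding more than 3 SD below its plate's average and above zero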;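 note: hits lower antibody fragment binding to DSG3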
Mcl1 Noxa PPI: Mcl-1/Noxa interaction inhibition | inhibition, % at 21.7 µM | 220,000 tested, 1.5% active | TR-FRET Mcl-1/Noxa peptide binding, 2 h | Q07820;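 active = compounds that cut the protein-peptide binding signal by more than 50% relative to plate controls in a single-dose test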;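 note: His-tagged Mcl-1 with rhodamine Noxa BH3 peptide and terbium anti-His antibody; 0% = Mcl-1 plus Noxa peptide wells and 100% = peptide-only wells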
T cell modulator: T cell immune modulators affecting CD8 T cell-vesicle binding; 2C CD8+ T cell-vesicle binding, flow cytometry; active compounds read low; response (vesicle binding), % at 7 µM; 330,000 tested, 0.068% active;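 active = response, share of CD8 T cells binding vesicles, and their 90th percentile fluorescence all below set limits, cut at about 80% in these data, passing the limit was not always enough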;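 note: values below 100% mean blocked vesicle binding to the CD8+ T cells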
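Read-out – percent CD8+ FL2 mean versus row control · System – murine 2C transgenic CD8+ T lymphocytes · Times – 1.5 h cell–vesicle binding at 37 °C, then 20 min icy labelling · Control set – naked vesicles low, QL9 vesicles with vehicle high · Detection – cytometric PE anti-B7-1 and Alexa647 anti-CD8 signals after 1% paraformaldehyde fixation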
Mcl-1 Bim block: disrupts Bim peptide binding to human Mcl-1; Q07820; inhibition, % at 10 µM; 190,000 tested, 0.1% active; AID 1009; Bead-based flow cytometry, Bim peptide-Mcl-1 binding; in the data active = inhibition above about 40%;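 note: 0% = no compound tracer wells and 100% = peptide blocker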
MCL1 BIM primary: inhibitors of human MCL1 binding to BIM-BH3 peptide. Q07820. GST-MCL1 / FITC-Bim-BH3 fluorescence polarization. inhibition, % at 10.9 µM. 320,000 tested, 0.68% active. AID 2057;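 active = inhibition above the mean inhibition of all tested compounds plus 3 SD, set per campaign, cut at about 40% in these data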;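 note: 0% = DMSO wells and 100% = unlabeled Bim-BH3 peptide control; higher means more loss of mP so more displacement of Bim peptide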
The depositor's hits bear a star; i = inactive; nt = no result given.

SMILES	Mcl1-Bid inh	DSG3 Ab inh	Mcl1 Noxa PPI	T cell modulator	Mcl-1 Bim block	MCL1 BIM primary
CCCOc1ccc(-c2nnn(CC(=O)N3CCCCC3)n2)cc1	-7	88*	18	268	nt	-3
CCCOc1ccc(N2C(=O)CC(N3CCN(S(=O)(=O)c4ccccc4)CC3)C2=O)cc1 (centres undefined)	-7	95	-20	150	5	5
CCN(CC)C1CC(=O)N(c2cccc(Cl)c2)C1=O (centres undefined)	nt	112	nt	429	nt	10
COC(=O)c1ccc(COc2ccc(-c3nnn(CC(N)=O)n3)cc2)cc1	-114	101	-307	0.0*	-3	6
CC(C)c1c(Cl)c(O)c(-c2ccccc2)c(=O)n1-c1ccc(F)cc1	57*	99	31	i	-1	-1
O=C(NCCc1ccccc1)c1ccc(Cl)c(S(=O)(=O)N2CCOCC2)c1	nt	108	nt	nt	nt	nt
O=C1c2ccccc2-c2onc3ccc(N4CCCC4)c1c23	-30	47*	-7	nt	33	nt
COc1cc(/C=C2/SC(=O)NC2=O)ccc1OC(=O)c1ccco1	nt	109	nt	0	nt	1
CCOc1ccc(/C=N/n2cc(-c3ccccc3)[nH]c2=S)cc1	-19	78	53*	266	-9	-8
COc1cc(/C=C/c2nnc3c4ccccc4ncn23)cc(OC)c1OC	2	92	52*	469	-5	-4
O=c1[nH]c(CN2CCN(c3ccccc3)CC2)nc2scc(-c3ccccc3)c12	-30	105	14	259	0	-26
CC(OC(=O)Cc1ccccc1F)C(=O)Nc1ccc(Cl)cn1 (centres undefined)	nt	101	nt	nt	nt	nt
CCCCOc1ccc(/C=N/NC(=S)Nc2cccc(C)c2C)cc1	-31	2.8*	-10	339	1	6
COc1ccc(NS(=O)(=O)c2cc(C(=O)N(C)CCc3ccccn3)ccc2Cl)cc1	nt	110	nt	nt	nt	nt
COc1ccc2c3c([nH]c2c1)C1CC2C(CC(O)C(OC)C2C(=O)O)CN1CC3 (centres undefined)	-124	102	10	601	nt	41*
CCOc1ccccc1NC(=O)COC(=O)C1COc2ccccc2O1 (centres undefined)	nt	99	nt	nt	nt	nt
NS(=O)(=O)c1ccc(CCNC(=O)CSc2ccsc2[N+](=O)[O-])cc1	-35	97	53*	370	5	13
Cc1ccc2nc(N3C(=O)C(O)=C(C(=O)c4cc5ccccc5o4)C3c3cccs3)sc2c1 (centres undefined)	-25	123	70*	238	2	10
N#C/C(=C\c1ccccc1)C(=O)Nc1ccccn1	nt	107	nt	264	nt	-3
CC(C)n1c(SCC(=O)Nc2nncs2)nnc1C1CC1	nt	nt	nt	0	nt	1
O=C(NC1CCCCCCC1)c1ccc(Br)cc1	nt	108	nt	i	nt	52*
COc1cccc(OCC(O)CNC(=O)c2oc3ccc(C)cc3c2C)c1 (centres undefined)	nt	96	nt	249	nt	-7
Brc1cccc(OCCOCCn2ccnc2)c1	72*	93	15	207	0	-2
COC(=O)c1cccc(NC(=S)Nc2cccc(Cl)c2Cl)c1	98*	134	35	159	-4	7
O=C1/C(=C/C=C/c2ccco2)SC(=S)N1c1ccc(O)cc1	38	78*	102*	312	nt	28
SMILES	Mcl1-Bid inh	DSG3 Ab inh	Mcl1 Noxa PPI	T cell modulator	Mcl-1 Bim block	MCL1 BIM primary
CCCn1nnc(NC(=O)c2ccc(OC)cc2)n1	-1	86	-5	185	19	1
COc1cc(N=Nc2cccc(S(N)(=O)=O)c2)c2ccccc2c1N	4	87	67*	522	nt	-58
CN(CC(=O)Nc1cc(S(=O)(=O)N2CCCC2)ccc1Cl)Cc1nc2ccccc2c(=O)[nH]1	nt	102	nt	nt	nt	nt
Cc1ccc(NC(=O)CN2C(=O)S/C(=C\c3cccn3-c3cccc(C(=O)O)c3)C2=O)c(C)c1	45	135	93*	260	4	1
ClC(Cl)(c1nnnn1-c1ccccc1)c1nnnn1-c1ccccc1	-41	77*	48	185	-7	-10
O=C(CCCN1C(=O)/C(=C/c2ccc(F)cc2)SC1=S)NC1CCS(=O)(=O)C1 (centres undefined)	nt	nt	nt	357	nt	-4
CC12CCC(=O)C=C1CCCC2=O (centres undefined)	nt	91	nt	nt	nt	nt
COc1ccc(C(=O)NCc2nnc(SCC(=O)N3CCCCC3)o2)cc1OC	83*	97	5	325	0	-3
O=C1c2ccccc2C(=O)C1c1nccc2ccccc12	35	109	58*	254	1	15
C=C(C)c1cc2c(ccc3ccc(=O)oc32)o1	nt	102	nt	88	nt	nt
COc1ccc2c(COC(=O)c3ccc(C)c(S(=O)(=O)N4CCOCC4)c3)cc(=O)oc2c1	nt	101	nt	nt	nt	nt
CC(C(=O)N1CCc2ccccc21)N1CCN(c2cccc(C(F)(F)F)c2)CC1 (centres undefined)	nt	nt	nt	246	nt	-8
COc1cc(/C=C2\CC/C(=C\c3cc(OC)c(O)c(OC)c3)C2=O)cc(OC)c1O	-2	89	101*	924	17	-56
Oc1ccccc1-c1nc(NCCN2CCOCC2)c2ccccc2n1	-16	nt	29	278	-3	0
CCOC(=O)c1c(-c2ccccc2)c[nH]c1C	nt	70*	nt	nt	nt	nt
Nn1cnc2scc(-c3ccco3)c2c1=O	nt	81	nt	173	nt	12
COc1ccc(Nc2nc(N)c([N+](=O)[O-])c(NCc3ccccc3)n2)cc1	29	114	51*	452	nt	1
C=C(C)CCC(C)N1CCC(n2nccc2NC(=O)CCCc2ccccc2)CC1 (centres undefined)	nt	88	nt	223	nt	3
Cc1ccnn1CCC(=O)N1CCCC(Nc2ccc(F)c(F)c2)C1 (centres undefined)	nt	0.9*	nt	258	nt	9
FC(F)(F)c1cccc(N2CCN(Cc3cccnc3)CC2)c1	37	101	28	462	-1	-7
Cc1cc(NC(=O)Cn2cnc3sc(C)c(C)c3c2=O)no1	nt	nt	nt	327	nt	nt
O=C1SC(SCc2ccccc2)=N/C1=C\c1ccc(C(=O)O)cc1	-4	99	39	416	-3	3
CCC(=O)Oc1ccc(C(=O)Nc2cccc(NC(=O)c3ccco3)c2)cc1	nt	nt	nt	839	nt	-1
CC(=O)Nc1cccc(OCc2ccc(S(=O)(=O)Cc3ccccc3)cc2)c1	-15	58*	8	854	-3	6
COc1ccc(C(=O)Nc2c(O)ccc3ccccc23)cc1	nt	95	nt	329	nt	14
CCOc1cccc(OCCCCn2ccnc2)c1	58*	108	36	183	-2	7
CCCOc1ccc(-c2nn(-c3ccccc3)cc2/C=C2\SC(N)=NC2=O)cc1	-8	90	-29	242	-3	1
